According to ChEMBL document CHEMBL4359814, “A Potent Isoprenylcysteine Carboxylmethyltransferase (ICMT) Inhibitor Improves Survival in Ras-Driven Acute Myeloid Leukemia” (J Med Chem, 2019):
The source made the active and inactive calls. No cut-off for these calls is given here.

What was measured:
[1] = Permeability of the compound; assay type: ADME
How it was run: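 Parallel artificial membrane assay, expressed as percentage of compound passing through the membrane. Mean±SEM of at least two independent experiments in duplicate.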

Albumin = Albumin (Homo sapiens, UniProt P02768); assay: Binding affinity to human serum albumin; assay type: ADME; settings: for fraction unbound: human, human serum albumin, read-out: PB (converted)
Chain of Albumin (P02768 whole entry): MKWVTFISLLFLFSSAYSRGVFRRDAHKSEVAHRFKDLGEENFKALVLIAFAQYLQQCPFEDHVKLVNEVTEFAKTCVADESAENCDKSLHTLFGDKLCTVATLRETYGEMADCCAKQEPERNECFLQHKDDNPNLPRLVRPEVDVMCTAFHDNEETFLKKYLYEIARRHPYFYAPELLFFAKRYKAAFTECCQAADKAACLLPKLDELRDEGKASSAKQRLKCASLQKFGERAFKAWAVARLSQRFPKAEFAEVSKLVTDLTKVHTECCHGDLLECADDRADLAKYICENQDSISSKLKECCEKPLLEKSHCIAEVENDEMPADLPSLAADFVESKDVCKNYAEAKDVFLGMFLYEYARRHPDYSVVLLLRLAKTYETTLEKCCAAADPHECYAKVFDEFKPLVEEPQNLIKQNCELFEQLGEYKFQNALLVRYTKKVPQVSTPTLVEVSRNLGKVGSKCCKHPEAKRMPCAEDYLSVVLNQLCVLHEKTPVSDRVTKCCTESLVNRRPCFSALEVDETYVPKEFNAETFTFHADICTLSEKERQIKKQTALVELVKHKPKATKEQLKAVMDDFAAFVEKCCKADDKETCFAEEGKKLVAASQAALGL

[2] = target: Protein-S-isoprenylcysteine O-methyltransferase (Homo sapiens) (UniProt O60725); assay: Inhibition of recombinant human ICMT expressed in Sf9 insect cell membranes at 50 uM using biotin-farnesyl-L-cysteine as substrate preincubated for 15 mins followed by substrate addition and measured after 30 mins by scintillation counting analysis relative to control
Chain of Protein-S-isoprenylcysteine O-methyltransferase (Homo sapiens) (O60725 whole entry, the tested form may be a part): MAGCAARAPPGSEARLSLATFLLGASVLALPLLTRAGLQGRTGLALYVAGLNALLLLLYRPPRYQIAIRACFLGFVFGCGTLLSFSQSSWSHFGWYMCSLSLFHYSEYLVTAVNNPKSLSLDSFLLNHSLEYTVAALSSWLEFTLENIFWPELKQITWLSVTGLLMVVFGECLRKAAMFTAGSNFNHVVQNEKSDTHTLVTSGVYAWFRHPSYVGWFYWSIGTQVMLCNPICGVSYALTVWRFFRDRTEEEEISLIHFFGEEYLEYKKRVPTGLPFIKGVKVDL

[3] = target: Tyrosine-protein kinase Fyn (Homo sapiens) (UniProt P06241); assay: Effect on GFP-fused Fyn (unknown origin) transfected in human AD293 cells assessed as induction of Fyn mislocalization at 5 uM by laser confocal microscopic analysis; assay type: cell-based
Chain of Tyrosine-protein kinase Fyn (Homo sapiens) (P06241 2-537 limits assumed): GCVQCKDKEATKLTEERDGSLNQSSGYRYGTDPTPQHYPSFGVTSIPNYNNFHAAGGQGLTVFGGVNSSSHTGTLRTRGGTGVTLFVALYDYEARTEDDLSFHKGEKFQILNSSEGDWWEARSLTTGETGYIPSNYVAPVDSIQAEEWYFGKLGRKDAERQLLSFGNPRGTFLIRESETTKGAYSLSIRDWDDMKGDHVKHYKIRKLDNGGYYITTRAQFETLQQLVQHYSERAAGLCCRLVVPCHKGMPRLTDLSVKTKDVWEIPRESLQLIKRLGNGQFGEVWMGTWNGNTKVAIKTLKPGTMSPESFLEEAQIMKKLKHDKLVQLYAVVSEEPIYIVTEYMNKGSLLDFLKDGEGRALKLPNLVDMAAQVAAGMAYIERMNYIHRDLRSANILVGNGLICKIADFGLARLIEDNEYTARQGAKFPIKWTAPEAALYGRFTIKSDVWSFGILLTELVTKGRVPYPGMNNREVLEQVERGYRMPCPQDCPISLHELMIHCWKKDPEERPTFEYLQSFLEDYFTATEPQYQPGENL

[4] = […] at 25 mg/kg, ip measured up to 6 hrs by LC-MS/MS analysis; assay type: ADME, organism-based; settings: NSG, mouse, plasma
[5] = Drug level in NSG mouse plasma at 25 mg/kg, ip measured after 1 hr by LC-MS/MS analysis; assay type: ADME, organism-based
How it was run: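 8-week female mice received a single 25 mg/kg ip dose. Blood was taken by cardiac puncture at set time points (n=3 per point), clotted 30 min at rt and centrifuged. Serum was extracted with cold acetonitrile, filtered, and analysed by LC-MS/MS on a C18 column using positive ESI and MRM transition 423.50 > 289.05.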

[6] = Drug level in NSG mouse plasma xenografted with human HL60 cells at 25 mg/kg, ip administered 5 days a week followed by 2 days interval for 15 days measured 2 hrs post-last dose by LC-MS/MS analysis; assay type: ADME, organism-based
[7] = target: T1, Protein farnesyltransferase (Homo sapiens) (UniProt P49354+P49356); assay: Inhibition of FTase in human PC3 cells assessed as reduction in HDJ2 farnesylation at 10 uM measured after 24 hrs by Western blot analysis; assay type: cell-based
CAAX prenyl protease 2 = target: T2, CAAX prenyl protease 2 (Homo sapiens, UniProt Q9Y256); assay: Inhibition of Rce1 in human PC3 cells at 10 uM using KSKTKC(f)VI as substrate measured after 24 hrs by LC-MS/MS analysis; assay type: cell-based
T2 sequence (Q9Y256 whole entry): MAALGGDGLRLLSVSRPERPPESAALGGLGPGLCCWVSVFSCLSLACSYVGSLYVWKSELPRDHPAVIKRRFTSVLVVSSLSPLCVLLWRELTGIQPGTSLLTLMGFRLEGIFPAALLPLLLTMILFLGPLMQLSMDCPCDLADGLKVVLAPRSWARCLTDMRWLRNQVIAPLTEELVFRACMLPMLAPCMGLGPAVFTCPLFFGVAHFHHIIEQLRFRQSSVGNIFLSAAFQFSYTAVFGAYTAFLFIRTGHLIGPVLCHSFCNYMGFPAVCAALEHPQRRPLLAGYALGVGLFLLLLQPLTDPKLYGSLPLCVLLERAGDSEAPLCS
How it was run: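 PC-3 cells were incubated ±10 μM compound for 24 h and homogenised in 100 mM HEPES pH 7.5, 5 mM MgCl2, 0.5% NP-40. Homogenate, 0.2 mg, was reacted with 250 μM KSKTKC(f)VI for 60 min at 37 °C. Reactions were stopped with ice-cold acetonitrile, and the M+2/2 ion was followed by HPLC-MS/MS.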

Homo sapiens [8] = species on record: Homo sapiens; assay: Inhibition of GGTase in human PC3 cells assessed as reduction in Rap1A geranylgeranylation at 1 uM measured after 24 hrs by Western blot analysis; assay type: cell-based
[9] = target: T1, Protein farnesyltransferase (Homo sapiens); settings: 1 uM
Homo sapiens [10] = species on record: Homo sapiens; assay: Inhibition of GGTase in human PC3 cells assessed as reduction in Rap1A geranylgeranylation at 10 uM measured after 24 hrs by Western blot analysis; assay type: cell-based
[11] = target: Protein-S-isoprenylcysteine O-methyltransferase (Homo sapiens) (UniProt O60725); assay: Inhibition of ICMT in human PC3 cells assessed as induction of mislocalization of endogenous Ras at 5 uM preincubated for 48 hrs followed by compound washout and subsequent compound addition measured after 72 hrs by Hoechst 33258 staining-based confocal microscopic analysis; assay type: cell-based
How it was run: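 PC3 cells were seeded at 2×10^4 on poly-D-lysine coverslips for 24 h in RPMI with 10% FBS. They were treated with compound or DMSO for 120 h, with medium and compound renewed at 48 h. Cells were fixed in 4% PFA, permeabilised with Triton X-100, and stained with anti-Ras and a fluorescent secondary, with Hoechst for nuclei. Imaging used a 60X confocal objective, and membrane Ras signal was quantified.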

PC-3 [12] = assay: Induction of autophagy in human PC3 cells assessed as increase in LC3 expression at 25 uM measured after 24 hrs by Western blot analysis; assay type: functional, cell-based
PC-3 [13] = assay: Induction of apoptosis in human PC3 cells assessed as increase in cleaved PARP expression at 25 uM measured after 24 hrs by Western blot analysis; assay type: functional, cell-based
PC-3 [14] = assay: Induction of apoptosis in human PC3 cells assessed as increase in caspase 3 activity at 25 uM; assay type: functional, cell-based
[15] = target: Protein-S-isoprenylcysteine O-methyltransferase (Homo sapiens) (UniProt O60725); assay: Inhibition of ICMT in human AD293 cells transfected GFP-fused H-Ras assessed as induction of H-Ras mislocalization at 5 uM by laser scanning confocal microscopic analysis; assay type: cell-based
How it was run: (§1)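 AD-293 cells were transiently transfected with GFP fusion plasmids of H-Ras, K-Ras4A, K-Ras4B or N-Ras. They were treated overnight with 5 μM compound or DMSO, then imaged live by laser scanning confocal microscopy. Three independent transfections were performed in triplicate.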

[16] = target: Protein-S-isoprenylcysteine O-methyltransferase (Homo sapiens) (UniProt O60725); assay: Inhibition of ICMT in human AD293 cells transfected GFP-fused N-Ras assessed as induction of N-Ras mislocalization at 5 uM by laser scanning confocal microscopic analysis; assay type: cell-based; how it was run: as §1
[17] = target: Protein-S-isoprenylcysteine O-methyltransferase (Homo sapiens) (UniProt O60725); assay: Inhibition of ICMT in human AD293 cells transfected GFP-fused K-Ras4A assessed as induction of K-Ras4A mislocalization at 5 uM by laser scanning confocal microscopic analysis; assay type: cell-based; how it was run: as §1
[18] = target: Protein-S-isoprenylcysteine O-methyltransferase (Homo sapiens) (UniProt O60725); assay: Inhibition of ICMT in human AD293 cells transfected GFP-fused K-Ras4B assessed as induction of K-Ras4B mislocalization at 5 uM by laser scanning confocal microscopic analysis; assay type: cell-based; how it was run: as §1
MIA PaCa-2 = assay: Induction of apoptosis in human MIAPaCa2 cells assessed as increase in sub-G0/G1 population at 50 uM measured after 24 hrs by propidium iodide staining based flow cytometry; assay type: functional, cell-based
HuP-T4 = assay: Induction of apoptosis in human HUPT4 cells assessed as increase in sub-G0/G1 population at 50 uM measured after 24 hrs by propidium iodide staining based flow cytometry; assay type: functional, cell-based
PANC-1 = assay: Induction of apoptosis in human PANC1 cells assessed as increase in sub-G0/G1 population at 50 uM measured after 24 hrs by propidium iodide staining based flow cytometry; assay type: functional, cell-based
PK9 = assay: Induction of apoptosis in human PK9 cells assessed as increase in sub-G0/G1 population at 50 uM measured after 24 hrs by propidium iodide staining based flow cytometry; assay type: functional, cell-based
Capan-2 = assay: Induction of apoptosis in human Capan2 cells assessed as increase in sub-G0/G1 population at 50 uM measured after 24 hrs by propidium iodide staining based flow cytometry; assay type: functional, cell-based

CCCCCCCCN(CCC(=O)Nc1ccccc1)CCC(=O)Nc1ccc(F)cc1
permeability [1]: 54% | Kd (Albumin): 7.8 µM | fraction unbound (Albumin): 0.013

CCCCCCCCN(CCC(=O)Nc1ccccc1)CCC(=O)NC1CCCCC1
permeability [1]: 50% | Kd (Albumin): 3 µM | fraction unbound (Albumin): 0.005

CCCCCCCCN(CCS(=O)(=O)Nc1ccccc1)CCS(=O)(=O)Nc1ccccc1
inhibition [2]: 34%

CCCCCCCCN(CCC(=O)Nc1ccccc1)CCS(=O)(=O)N(C)c1ccccc1
inhibition [2]: 10%

CCOCCOCCN(CCC(=O)Nc1ccccc1)CCC(=O)Nc1ccccc1
inhibition [2]: 15%

CCCCCCCCN(CCC(=O)Nc1ccccc1)CCC(=O)Nc1ccccc1
permeability [1]: 68% | Kd (Albumin): 28 µM | fraction unbound (Albumin): 0.046 | Activity [3]: inactive | concentration at 6 h [4]: 480 nM | concentration at 1 h [5]: 1700 nM | concentration at 2 h [6]: 736 nM | inhibition [7]: inactive | inhibition (INH) (CAAX prenyl protease 2): Not Active

CCCCCCCCN(CCS(=O)(=O)N(C)c1ccccc1)CCS(=O)(=O)N(C)c1ccccc1
inhibition [2]: 12%

NC(=O)N1CCC(CC(=O)N2CCC([C@H]3c4ncc(Br)cc4CCc4cc(Cl)cc(Br)c43)CC2)CC1
inhibition (Homo sapiens [8]): inactive | inhibition [9]: Active

CCCCCCCCN(CCC(=O)Nc1ccccc1)CCS(=O)(=O)Nc1ccccc1
inhibition [2]: 22%

COC(=O)[C@H](CC(C)C)NC(=O)c1ccc(NC[C@@H](N)CS)cc1-c1cccc2ccccc12
inhibition [7]: inactive | inhibition (Homo sapiens [10]): Active

CCCCCCCCn1cc(CC(N)=O)c2cc(-c3cccc(C)c3)ccc21
inhibition [11]: Active | Activity (PC-3 [12]): Active | Activity (PC-3 [13]): Active | Activity (PC-3 [14]): Active | inhibition [15]: Active | inhibition [16]: Active | inhibition [17]: Active | inhibition [18]: Active | Activity [3]: inactive | Activity (MIA PaCa-2): Active | Activity (HuP-T4): Active | Activity (PANC-1): Active | Activity (PK9): Active | Activity (Capan-2): Active
